In ChEMBL document CHEMBL1138778, “Effects of altering the electronics of 2-methoxyestradiol on cell proliferation, on cytotoxicity in human cancer cell cultures, and on tubulin polymerization” (J Med Chem, 2004):

Tests used:
[1] = system: OVCAR-3; assay: Growth inhibitory concentration required against human ovarian OVCAR-3 cancer cell line; assay type: functional
Method in brief: (§1)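 Screen over 10^-4 to 10^-8 M in a human cancer cell line panel. GI50 is the concentration giving 50% growth inhibition of the individual cell line.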

[2] = system: HUVEC; assay: Inhibitory concentration required against growth of HUVEC […] cell line; assay type: functional, cell-based; details: Homo sapiens
Method in brief: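 HUVEC, used up to five passages in EGM with bovine brain extract and antibiotic-antimycotic, seeded at 3000 cells/well and attached overnight. Cells were exposed to compound for 48 h. Proliferation was read by BrdU-incorporation colorimetric ELISA or by cell counting, in triplicate, with experiments repeated at least twice.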

[3] = molecular target: Tubulin (Bos taurus, UniProt Q6B856+Q862L2+Q862F3); assay: Inhibitory concentration against bovine tubulin polymerization; assay type: functional
Method in brief: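 Bovine brain tubulin, 1.2 mg/mL (12 μM), was preincubated with a range of compound concentrations and then chilled on ice. GTP was added and assembly followed by turbidity at 350 nm for 20 min at 26 °C. IC50 is the concentration halving assembly at 20 min, from at least two independent assays.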

[4] = system: HOP-62; assay: Growth inhibitory concentration against human lung cancer HOP-62 cell line; assay type: functional; method in brief: as §1
[5] = system: DU-145; assay: Growth inhibitory concentration required against human prostate DU-145 cancer cell line; assay type: functional; method in brief: as §1
[6] = system: MDA-MB-435; assay: Growth inhibitory concentration required against human breast MDA-MB-435 cancer cell line; assay type: functional; method in brief: as §1
[7] = system: HCT-116; assay: Growth inhibitory concentration against human colon cancer HCT116 cell line; assay type: functional; method in brief: as §1
[8] = system: SF-539; assay: Growth inhibitory concentration required against human CNS SF-539 cancer cell line; assay type: functional; method in brief: as §1
[9] = system: SN12C; assay: Growth inhibitory concentration required for against human renal SN12C cancer cell line; assay type: functional; method in brief: as §1
[10] = Average concentration required for 50% growth inhibition of human cancer cell line (tested); assay type: functional; details: Cancer cell lines
Method in brief: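 Mean graph midpoint: average of the individual cell line GI50 values across all cancer lines screened over 10^-4 to 10^-8 M. GI50 values falling outside this range were set to 10^-8 M (below) or 10^-4 M (above).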

[11] = system: MDA-MB-231; assay: Inhibitory concentration against growth of MDA-MB-231 cancer cell line; assay type: functional, cell-based; details: Homo sapiens
Method in brief: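 MDA-MB-231 cells in DMEM/F12 (1:1) with 10% FBS, seeded at 1000 cells/well and attached overnight. Cells were exposed to compound for 48 h. Proliferation was read by BrdU-incorporation colorimetric ELISA or by cell counting, in triplicate, with experiments repeated at least twice.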

[12] = system: UACC-62; assay: Growth inhibitory concentration required against human melanoma UACC-62 cancer cell line; assay type: functional; method in brief: as §1

Row | SMILES | GI50 [1] | IC50 [2] | IC50 [3] | GI50 [4] | GI50 [5] | GI50 [6] | GI50 [7] | GI50 [8] | GI50 [9] | GI50 [10] | IC50 [11] | GI50 [12]
1 | C[C@]12CC[C@@H]3c4cc(CO)c(O)cc4CC[C@H]3[C@@H]1CC[C@@H]2O | 31.6 µM | 7.73 µM | > 40 µM | 72.4 µM | 70.8 µM | 24 µM | 74.1 µM | 38 µM | 63.1 µM | 34.7 µM | 99.2 µM | 23.4 µM
2 | CCOc1cc2c(cc1O)CC[C@@H]1[C@@H]2CC[C@]2(C)[C@@H](O)CC[C@@H]12 |  | 0.12 µM |  |  |  |  |  |  |  |  | 0.55 µM | 
3 | CC#Cc1cc2c(cc1O)CC[C@@H]1[C@@H]2CC[C@]2(C)[C@@H](O)CC[C@@H]12 |  | 0.52 µM |  |  |  |  |  |  |  |  | 3.99 µM | 
4 | C[C@]1(O)CC[C@H]2[C@@H]3CCc4cc(O)ccc4[C@H]3CC[C@@]21C | 0.66 µM | 3.09 µM | 5.6 µM | 18.2 µM | 2 µM | 0.19 µM | 0.7 µM | 0.35 µM | 10.2 µM | 2.5 µM | 7.14 µM | 1.48 µM
5 | C=CCc1cc2c(cc1O)CC[C@@H]1[C@@H]2CC[C@]2(C)[C@@H](O)CC[C@@H]12 | 21.9 µM | 8.51 µM | > 40 µM | 13.8 µM | 24 µM | 15.1 µM | 14.1 µM | 21.9 µM | 18.2 µM | 18.2 µM | 33.4 µM | 13.2 µM
6 | CCC(=O)c1cc2c(cc1O)CC[C@@H]1[C@@H]2CC[C@]2(C)[C@@H](O)CC[C@@H]12 | 4 µM | 22.5 µM | > 40 µM | 15.1 µM | 15.5 µM | 2.4 µM | 9.3 µM | 11.7 µM | 13.8 µM | 12 µM | 15.8 µM | 11.5 µM
7 | CC(=O)Oc1cc2c(cc1C(C)(F)F)[C@H]1CC[C@]3(C)[C@@H](OC(C)=O)CC[C@H]3[C@@H]1CC2 | 1.9 µM | 32.3 µM | > 40 µM | 31.6 µM | 13.8 µM | 20.9 µM | 10.7 µM | 20 µM | 27.5 µM | 11.7 µM | 95.9 µM | 12.3 µM
8 | CN(C)CCC/N=C/c1cc2c(cc1O)CC[C@@H]1[C@@H]2CC[C@]2(C)[C@@H](O)CC[C@@H]12 | 19.5 µM |  | > 40 µM | 21.4 µM | 20.9 µM | 22.9 µM | 12.6 µM | 18.2 µM | 25.7 µM | 20 µM |  | 13.8 µM
9 | C/C(COc1cc2c(cc1O)CC[C@@H]1[C@@H]2CC[C@]2(C)[C@@H](O)CC[C@@H]12)=N/O | 20.4 µM |  | > 40 µM | 23.4 µM | 29.5 µM | 24 µM | 18.2 µM | 20.9 µM | 27.5 µM | 24 µM |  | 15.5 µM
10 | C=C1CC[C@H]2[C@@H]3CCc4cc(O)c(OCC)cc4[C@H]3CC[C@]12C | 0.28 µM | 0.26 µM | 2.9 µM | 0.56 µM | 0.47 µM | 0.08 µM | 0.6 µM | 0.12 µM | 0.19 µM | 0.79 µM | 0.7 µM | 0.54 µM
11 | COc1cc2c(cc1O)CC[C@@H]1[C@@H]2CC[C@@]2(C)[C@H]1CC[C@]2(C)O | 7.1 µM | 2.4 µM | > 40 µM | 15.2 µM | 12.3 µM | 1.4 µM | 2.8 µM | 6.9 µM | 7.8 µM | 10.2 µM | 3.33 µM | 6.3 µM
12 | C[C@]12CC[C@@H]3c4cc(/C=N/C5CC5)c(O)cc4CC[C@H]3[C@@H]1CC[C@@H]2O | 14.5 µM |  | > 40 µM | 24 µM | 16.6 µM | 16.2 µM | 12.3 µM | 17 µM | 70.8 µM | 16.6 µM |  | 16.2 µM
13 | CC(=O)c1cc2c(cc1O)CC[C@@H]1[C@@H]2CC[C@]2(C)[C@@H](O)CC[C@@H]12 | 25.7 µM | 15.6 µM | > 20 µM | 5.4 µM | 55 µM | 4.3 µM |  | 18.6 µM | 53.7 µM | 17.4 µM | 13.6 µM | 24.5 µM
14 | COc1cc2c(cc1O)CC[C@@H]1[C@@H]2CC[C@@]2(C)[C@H]1CC[C@]2(C)[C@H](O)c1ccccc1 | 14.1 µM | 21 µM | > 40 µM | 18.2 µM | 5.1 µM | 16.2 µM | 17 µM | 17.8 µM | 14.1 µM | 14.5 µM | 47.2 µM | 13.5 µM
15 | CC#Cc1cc2c(cc1O)CC[C@@H]1[C@@H]2CC[C@@]2(C)[C@H]1CC[C@]2(C)O | 1.5 µM | 1.94 µM | 11 µM | 3.1 µM | 4.1 µM | 0.3 µM | 4.3 µM | 2.6 µM | 7.4 µM | 3.2 µM | 5.99 µM | 4 µM
16 | C[C@]12CC[C@@H]3c4cc(C(F)(F)C(F)(F)F)c(O)cc4CC[C@H]3[C@@H]1CC[C@@H]2O | 13.2 µM | 25 µM | > 40 µM |  | 14.5 µM | 12 µM | 17.8 µM | 18.2 µM | 16.6 µM | 18.6 µM | 47.5 µM | 13.8 µM
17 | CCOc1cc2c(cc1O)CC[C@@H]1[C@@H]2CC[C@@]2(C)[C@H]1CC[C@]2(C)O | 2.8 µM | 5.7 µM | 4.8 µM | 5 µM | 5.2 µM | 1.3 µM | 3.5 µM | 2.8 µM | 4.5 µM | 4.7 µM | 18.4 µM | 3.74 µM
18 | COc1cc2c(cc1O)CC[C@@H]1[C@@H]2CC[C@@]2(C)[C@H]1CC[C@@]2(O)C(F)(F)F | 15.8 µM | 40 µM | > 40 µM |  | 18.2 µM | 16.2 µM | 22.4 µM | 19.5 µM | 24.5 µM | 19.5 µM | 49.3 µM | 18.2 µM
19 | COCc1cc2c(cc1O)CC[C@@H]1[C@@H]2CC[C@]2(C)[C@@H](O)CC[C@@H]12 | 40.7 µM | 28.8 µM | > 40 µM | 83.2 µM | 64.6 µM | 7.8 µM | 33.1 µM | 33.9 µM | 56.2 µM | 38 µM | 54 µM | 24.5 µM
20 | COc1cc2c(cc1O)CCC1[C@@H]2CC[C@@]2(C)[C@H]1CCC2(F)F (single isomer, unassigned) | 43.7 µM | 58.3 µM | > 40 µM | 81.3 µM | 56.2 µM | 35.5 µM | 66.1 µM | 31.6 µM | 24.5 µM | 40.7 µM | 70.8 µM | 58.9 µM
21 | C[C@]12CC[C@@H]3c4ccc(O)cc4CCC3[C@@H]1CCC2(F)F (single isomer, unassigned) | 11 µM | 6.6 µM | > 40 µM | 19.5 µM | 16.6 µM | 15.8 µM | 14.5 µM | 17.4 µM | 18.6 µM | 16.6 µM | 54.4 µM | 14.1 µM
